Experimental data: ChEMBL document CHEMBL3526127, “Absorption, elimination, and metabolism of CS-1036, a novel α-amylase inhibitor in rats and monkeys, and the relationship between gastrointestinal distribution and suppression of glucose absorption” (Drug Metab Dispos, 2013)

Columns and labels:
[1] = AUClast in F344 rat at 0.3 mg/kg, iv administered as single dose by LC-MS/MS method; format: ADME, organism-based; design: time 0 - last, dose 0.3 mg/kg, route intravenous; settings: plasma
How it was run: (§1)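 Fasted male F344 rats (146–185 g) or male cynomolgus monkeys (3.48–4.29 kg), n = 4 per dose, given single iv or oral dose of 0.3, 1.0, 3.0 or 10.0 mg/kg; monkeys dosed with 2-week washouts. Blood sampled to 48 h; plasma stored frozen. LC-MS/MS with deuterated internal standard. Noncompartmental analysis: AUClast by trapezoidal rule; AUC0–inf = AUClast + Ctz/terminal rate constant; mean ± S.D.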

[2] = AUC (0 to infinity) in F344 rat at 10 mg/kg, po administered as single dose by LC-MS/MS method; format: ADME, organism-based; design: time infinity, dose 10 mg/kg, route oral; settings: plasma; how it was run: as §1
[3] = Half life in F344 rat at 10 mg/kg, po administered as single dose by LC-MS/MS method; format: ADME, organism-based; design: dose 10 mg/kg, route oral; settings: in vivo
[4] = Half life in F344 rat at 0.3 mg/kg, iv administered as single dose by LC-MS/MS method; format: ADME, organism-based; design: dose 0.3 mg/kg, route intravenous; settings: in vivo
How it was run: (§2)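 Fasted male F344 rats (146–185 g, n = 4 per dose) received single i.v. CS-1036. Plasma was sampled up to 48 h and analysed by LC-MS/MS. t1/2 came from noncompartmental regression of three or more log-transformed terminal-phase points. Mean ± S.D.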

[5] = Half life in F344 rat at 10 mg/kg, iv administered as single dose by LC-MS/MS method; format: ADME, organism-based; design: dose 10 mg/kg, route intravenous; settings: in vivo; how it was run: as §2
[6] = Clearance in F344 rat at 3 mg/kg, iv administered as single dose by LC-MS/MS method; format: ADME, organism-based; design: dose 3 mg/kg, route intravenous; settings: in vivo
How it was run: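 Fasted male F344 rats (146–185 g) and male cynomolgus monkeys (3.48–4.29 kg), n = 4 each, received a single iv dose; monkeys had 2-week washouts between doses. Blood was sampled up to 48 h and plasma stored at […]. Plasma parent was quantified by LC-MS/MS with a deuterated internal standard. CL = dose/AUC0–inf by noncompartmental analysis; mean ± S.D.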

[7] = Volume of distribution at steady state in cynomolgus monkey at 1 mg/kg, iv administered as single dose by LC-MS/MS method; format: ADME, organism-based, Macaca fascicularis; design: dose 1 mg/kg, route intravenous; settings: in vivo, read-out: Vdss
How it was run: (§3)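 Male F344 rats (146–185 g) and male cynomolgus monkeys (3.48–4.29 kg), n = 4 each, fasted overnight, received single iv or oral doses of 0.3, 1.0, 3.0 or 10.0 mg/kg. Monkeys had 2-week washouts between doses. Plasma was sampled to 48 h and assayed by LC-MS/MS with deuterated internal standard. Noncompartmental analysis: tmax observed; t1/2 by regression on ≥3 terminal log points; Vss = dose·AUMC/(AUC0–inf)²; Foral = oral/iv AUC0–inf at the same dose.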

[8] = AUC (0 to infinity) in F344 rat at 3 mg/kg, iv administered as single dose by LC-MS/MS method; format: ADME, organism-based; design: time infinity, dose 3 mg/kg, route intravenous; settings: plasma; how it was run: as §1
[9] = Tmax in cynomolgus monkey at 3 mg/kg, po administered as single dose by LC-MS/MS method; format: ADME, organism-based, Macaca fascicularis; design: dose 3 mg/kg, route oral; settings: in vivo; how it was run: as §3
[10] = AUC (0 to infinity) in cynomolgus monkey at 10 mg/kg, po administered as single dose by LC-MS/MS method; format: ADME, organism-based, Macaca fascicularis; design: time infinity, dose 10 mg/kg, route oral; settings: plasma; how it was run: as §1
[11] = AUClast in F344 rat at 10 mg/kg, iv administered as single dose by LC-MS/MS method; format: ADME, organism-based; design: time 0 - last, dose 10 mg/kg, route intravenous; settings: plasma; how it was run: as §1
[12] = Volume of distribution at steady state in cynomolgus monkey at 0.3 mg/kg, iv administered as single dose by LC-MS/MS method; format: ADME, organism-based, Macaca fascicularis; design: dose 0.3 mg/kg, route intravenous; settings: in vivo, read-out: Vdss; how it was run: as §3
Rattus norvegicus [13] = test: Total drug excretion in bile duct cannulated F344 rat at 1 mg/kg, iv administered as single dose after 0 to 48 hrs by scintillation counting method; format: ADME, organism-based; design: dose 1 mg/kg, route intravenous; settings: in vivo
How it was run: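 Under ether anesthesia, the common bile duct of fasted F344 rats was cannulated. After recovery, rats received 1 mg/kg (41.9 µCi/kg) of the 14C-labelled compound iv or by oral gavage (n = 4). They were kept in Bollman cages, and bile was collected at 0–6, 6–24, 24–30 and 30–48 h at 4°C. Radioactivity was measured by liquid scintillation counting as % of dose.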

[14] = Ratio of drug level in blood to plasma in human after 5 mins; format: ADME
Ileum [15] = test: Drug distribution in F344 rat ileum at 1 mg/kg, po administered as single dose after 1 hr by scintillation counting method; format: ADME, organism-based; design: dose 1 mg/kg, route oral; settings: in vivo
How it was run: (§4)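 [14C]-labelled drug (1 mg/kg, 42.4 µCi/kg) was given orally to fasted F344 rats (148–168 g, n = 3). Contents of stomach, duodenum+jejunum, ileum and cecum were washed out with water at 0.5–8 h, homogenized, solubilized and counted by liquid scintillation. Results are % of dose, mean ± S.D.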

Plasma = test: Drug metabolism in po dosed F344 rat plasma by LC-MS/MS method; format: ADME, organism-based; settings: in vivo
[16] = Drug metabolism in F344 rat feces assessed as N-acetylated 1,4-dideoxy-1,4-imino-D-arabinitol formation by LC-MS/MS method; format: ADME, tissue-based
Ileum [17] = test: Drug distribution in F344 rat ileum at 1 mg/kg, po administered as single dose after 2 hrs by scintillation counting method; format: ADME, organism-based; design: dose 1 mg/kg, route oral; settings: in vivo; how it was run: as §4
[18] = Drug excretion in cynomolgus monkey feces at 3 mg/kg, po administered as single dose after 48 hrs by scintillation counting method; settings: in vivo
Cynomolgus monkey [19] = test: Drug excretion in cynomolgus monkey assessed as drug level found during cage washing at 3 mg/kg, iv administered as single dose after 0 to 336 hrs by scintillation counting method; format: ADME, organism-based, Macaca fascicularis; design: dose 3 mg/kg, route intravenous; settings: in vivo
How it was run: (§5)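 Fasted cynomolgus monkeys (n = 4) received [14C]-labelled drug at 3 mg/kg, iv via saphenous vein (191 µCi/kg) or orally by stomach catheter (156.5 µCi/kg). Urine, feces and water cage-wash were collected to 336 h. Samples were counted by liquid scintillation; feces were homogenized in 4-fold water. Results are % of dose, mean ± S.D.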

[20] = Drug excretion in cynomolgus monkey urine at 3 mg/kg, iv administered as single dose after 0 to 48 hrs by scintillation counting method; format: ADME, organism-based, Macaca fascicularis; design: dose 3 mg/kg, route intravenous; settings: in vivo
Rattus norvegicus [21] = test: Total drug excretion in F344 rat at 1 mg/kg, iv administered as single dose after 0 to 48 hrs by scintillation counting method; format: ADME, organism-based; design: dose 1 mg/kg, route intravenous; settings: in vivo
How it was run: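 Fasted F344 rats (n = 4) received [14C]-labelled drug at 1 mg/kg (41.9 µCi/kg), iv via tail vein or oral. They were housed in metabolic cages. Urine and feces were collected to 168 h, and expired CO2 was trapped in 2-aminoethanol/2-methoxyethanol to 48 h. Radioactivity was counted by liquid scintillation, feces after homogenization. Results are % of dose.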

Cynomolgus monkey [22] = test: Drug excretion in cynomolgus monkey assessed as drug level found during cage washing at 3 mg/kg, po administered as single dose after 0 to 48 hrs by scintillation counting method; format: ADME, organism-based, Macaca fascicularis; design: dose 3 mg/kg, route oral; settings: in vivo; how it was run: as §5
[23] = Drug metabolism in po dosed monkey urine assessed as 1,4-dideoxy-1,4-imino-D-arabinitol formation by LC-MS/MS method; settings: cynomolgus monkey, in vivo
[24] = Drug metabolism in monkey intestinal S9 fractions at 0.42 uCi/ml assessed as metabolite formation in presence of NADPH after 1 hr at 37 degC by LC-MS/MS method; settings: cynomolgus monkey, s9, 1 h

`C[C@H]1O[C@@H](O[C@H]2[C@H](O)[C@@H](O)[C@@H](O[C@H]3[C@H](O)CN[C@@H]3CO)O[C@@H]2CO)[C@H](O)[C@@H](O)[C@@H]1O` showed an AUC(0-t) [1] of 1860 ng·h/mL, an AUC(0-inf) [2] of 1080 ng·h/mL and a half-life [3] of 18.3 h. The half-life [4] was 14.6 h, the half-life [5] was 21.5 h and the clearance [6] was 2.67 mL/min/kg. It also gave a Vd [7] of 0.271 L/kg, an AUC(0-inf) [8] of 18800 ng·h/mL and a Tmax [9] of 1.75 h. The AUC(0-inf) [10] was 894 ng·h/mL, the AUC(0-t) [11] was 53000 ng·h/mL and the Vd [12] was 0.233 L/kg.

For `C[C@H]1O[C@@H](O[C@H]2[C@H](O)[C@@H](O)[C@@H](O[14C@H]3[14C@H](O)[14CH2]N[14C@@H]3[14CH2]O)O[C@@H]2CO)[C@H](O)[C@@H](O)[C@@H]1O`, the Drug excretion (Rattus norvegicus [13]) was 0.37%, the blood plasma ratio at 5 min [14] was 0.521 and the Drug uptake (Ileum [15]) was 67.7%. The Drug metabolism (Plasma) was “metabolite_not_detected”, the Drug metabolism [16] was “metabolite_detected” and the Drug uptake (Ileum [17]) was 33.9%. It also gave a Drug excretion [18] of 48.7%, a Drug excretion (Cynomolgus monkey [19]) of 14.5% and a Drug excretion [20] of 80.13%. For the same molecule, the Drug excretion (Rattus norvegicus [21]) was 86.96%, the Drug excretion (Cynomolgus monkey [22]) was 0.76% and the Drug metabolism [23] was “metabolite_detected”. The Drug metabolism [24] was “metabolite_not_detected”.
